FGF22 binding: FGF22 (human) thermal shift binding | activity (Tm shift, normalised), % at 9.99 µM | Q9HCT0 | hit rate 1.5% among 340,000 | recombinant FGF22 thermal shift, SYPRO orange fluorescence; percent of sucrose octasulfate shift, DMSO zero | AID 651658;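 active = mean Tm shift, scaled 0 neutral to 100 positive control, at about 1.3% or above, every replicate too, limit read from the data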
PglD inh: blocks C. jejuni PglD acetyltransferase activity; purified PglD enzyme, DTNB colorimetric CoA detection; inhibition, % at 12.5 µM; hit rate 0.098% among 360,000; AID 602405; in the data active = inhibition above about 16%, passing the limit was not always enough
DENV2 CPE rescue: protects cells from dengue virus 2 cytopathic effect | DENV2-infected cells, cytopathic effect rescue, plate reader | AID 651640 | CPE inhibition, % at 9.99 µM | hit rate 1.7% among 350,000; in the data active = CPE inhibition above about 20%, passing the limit was not always enough; tested in BHK-21 cells;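 also: 0% = median of neutral control wells and 100% = median of positive control wells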
XiGFP reactiv: X-chromosome reactivation activator. XiGFP mouse fibroblasts, % GFP-positive cells imaging, 3 d; cells co-treated with 5-aza-dC sensitizer; scaled so ellipticine positive control = 100%. activation, % at 7.58 µM. hit rate 0.055% among 360,000. AID 743238;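 active = mean normalized replicate activation at least 10% and every replicate at or above 10%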;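 also: 0% = median of on-plate neutral control wells and 100% = ellipticine 6 µM median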
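Material: SV40-immortalized XiGFP fibroblast cells, line 68-5-11 | Buffer or medium: DMEM containing 5-aza-dC | Dosing: One concentration, pinned | Times: 3 d treatment, 15 min room-temperature fixation | Controls: Ellipticine 6 µM positive control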
E-sel inducer: E-selectin induction on HUVECs; HUVEC E-selectin immunofluorescence imaging; normalized: neutral wells 0, TNF-alpha wells 100; activation, % at 7.58 µM; hit rate 0.37% among 260,000;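 active = mean E-selectin-positive cell signal at least 10% of the positive control, reached in at least 60% of replicates, without over 20% cell loss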
Target sequence (P16581 whole entry, looked up): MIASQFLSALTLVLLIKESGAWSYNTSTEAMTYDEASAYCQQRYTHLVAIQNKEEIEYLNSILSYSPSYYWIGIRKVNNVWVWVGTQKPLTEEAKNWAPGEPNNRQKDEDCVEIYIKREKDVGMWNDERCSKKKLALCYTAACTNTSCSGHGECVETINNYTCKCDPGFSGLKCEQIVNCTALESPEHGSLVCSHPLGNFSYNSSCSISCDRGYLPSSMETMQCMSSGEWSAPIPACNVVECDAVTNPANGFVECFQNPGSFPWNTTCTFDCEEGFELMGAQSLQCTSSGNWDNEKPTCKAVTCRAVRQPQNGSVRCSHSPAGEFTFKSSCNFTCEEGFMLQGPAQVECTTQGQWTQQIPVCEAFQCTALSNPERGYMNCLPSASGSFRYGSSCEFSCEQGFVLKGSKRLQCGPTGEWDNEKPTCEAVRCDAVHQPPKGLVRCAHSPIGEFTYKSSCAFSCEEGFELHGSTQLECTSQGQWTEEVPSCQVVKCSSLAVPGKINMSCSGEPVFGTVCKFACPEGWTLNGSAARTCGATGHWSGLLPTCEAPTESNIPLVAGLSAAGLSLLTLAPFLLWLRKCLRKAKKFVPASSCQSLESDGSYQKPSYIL
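Read-out: % PE-positive cells | Test system: HUVEC | Doses: One compound dose added by pin transfer | Buffer or medium: EGM-2 over gelatin coat | Signal: Immunofluorescence imaging | Benchmarks: TNF-alpha, DMSO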
Statin myotox sup: suppression of simvastatin myotoxicity | C2C12 myotubes + simvastatin, ATP luminescence, 48 h; scaled: DMSO 0, geranylgeraniol control 100 | rescue of ATP level, % at 7.49 µM | hit rate 0.78% among 330,000;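 active = mean ATP rescue above about 67%, or every replicate alone reaching that limit, limit read from the data, passing the limit was not always enough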;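 also: myotubes were challenged with 10 µM simvastatin during compound exposure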
Active calls of the source: *; ? = inconclusive; · = not tested or not shown. In the library only some 3.3% were active in any assay of this set; here they are far more common.

SMILES	FGF22 binding	PglD inh	DENV2 CPE rescue	XiGFP reactiv	E-sel inducer	Statin myotox sup
O=C(Nc1ccccc1)OC1CC2CC1C1CCCC21 (stereo not given)	42.9*	-3.6	14.8	0.1	0.1	·
C[C@H](CO)N1C[C@H](C)[C@H](CN(C)Cc2ccc(Oc3ccccc3)cc2)Oc2c(NS(C)(=O)=O)cccc2C1=O	0.0	0.0	0.0	-0.1	30.8*	3.9
CN(C)CC(=O)N[C@H]1CC[C@H](CCn2cc(C3CCCCC3)nn2)O[C@@H]1CO	-0.3	0.8	-5.0	-0.1	0.5	2.7
CCCCCCCCN1C(=O)[C@H](CC(=O)NCc2ccccc2)C[C@@]2(C(=O)OC)CC(C)(C)CC=C12	-0.1	·	-2.6	0.7	-0.3	·
COc1ccc(/C=C\c2onc(C)c2S(=O)(=O)N2CCC(C(=O)NCc3ccco3)CC2)cc1	-0.3	·	-7.6	11.0*	-0.1	6.5
CC(C)c1ccc(NC(=O)[C@H]2CSCN2C(=O)[C@@H]2CCC(=O)N2)cc1	0.1	1.5	0.9	0.0	·	109.5*
CC1CCCC(NC(=O)COC(=O)CCC(=O)c2cccs2)C1C (stereo not given)	0.2	-0.7	0.7	0.1	0.1	0.8
CCOC(=O)c1cc(N2CCCCC2)nc2ccccc12	0.4	-1.0	0.2	0.1	5.1	0.0
CCOC(=O)c1c(-c2ccc(OC)cc2)csc1/N=C/C1C(=O)CCCC1=O	0.1	·	0.8	0.0	278.1*	·
Cc1cc(F)ccc1C(O)c1ncc(-c2ccccc2C(F)(F)F)[nH]1 (stereo not given)	-0.3	1.8	60.0*	0.2	-0.1	4.3
NCC[C@H]1CC[C@@H](NC(=O)C2CC2)[C@H](CO)O1	·	·	-3.1	0.3	-0.1	·
OC[C@@H]1[C@@H](c2ccc(-c3cccc(F)c3)cc2)[C@@H]2CN(Cc3cncnc3)CCCCN12	0.3	5.2	46.7*	0.1	-0.3	-2.3
NC(=O)CC[C@H](NC(=O)c1ccc(F)cc1)C(=O)N1CCN(Cc2ccc3c(c2)OCO3)CC1	43.1*	-0.5	-3.6	0.4	0.2	0.6
CCN(CC)S(=O)(=O)N1CCC(C(=O)NCCN2CCOCC2)CC1	·	-3.7	·	·	·	107.2*
CCCC#Cc1ccc2c(c1)O[C@H](CN(C)Cc1ccncc1)[C@@H](C)CN([C@@H](C)CO)S2(=O)=O	-0.6	0.5	11.0	-0.7	1.3	-52.6
NC(=S)Nc1nc2ccccc2[nH]c1=O	0.1	·	-1.0	·	·	·
COc1cccc(C#Cc2ccc([C@H]3[C@H](CO)N4C(=O)CN(S(=O)(=O)c5ccccc5C)C[C@@H]34)cc2)c1	0.6	·	-4.6	0.0	-0.7	·
C[C@@H]1CN([C@H](C)CO)C(=O)c2cc(NC(=O)CCCCCC(=O)Nc3ccccc3N)ccc2O[C@@H]1CN(C)Cc1ccccc1	-0.1	·	2.1	0.1	-0.1	·
C[C@@H]1CN([C@H](C)CO)C(=O)c2cc(NS(=O)(=O)c3ccc(Cl)cc3)ccc2O[C@H]1CN(C)C(=O)Nc1cccc2ccccc12	-0.2	-2.0	0.7	0.0	0.1	?
COc1ccc(CCC(C)NCc2ccc(F)cc2)cc1 (stereo not given)	0.1	-6.2	32.6*	0.2	·	18.9
C[C@@H]1CN([C@H](C)CO)C(=O)Cc2cc(NC(=O)CCC(F)(F)F)ccc2O[C@H]1CN(C)Cc1ccncc1	0.3	3.6	·	0.5	-5.3	-15.5
O=C1CN(Cc2ccc(F)cc2)C[C@H]2[C@@H](c3ccc(-c4cccnc4)cc3)[C@H](CO)N12	·	·	23.6*	0.4	-0.1	·
OCCC1CN(Cc2cnc(-c3ccc(Cl)cc3)nc2)CCN1C1CCCCC1 (stereo not given)	0.2	·	50.5*	0.0	-0.1	·
CCNC(=O)C[C@H]1CC[C@H]2[C@H](COc3ccc(NC(=O)c4ccc(F)c(F)c4)cc3C(=O)N2C)O1	-0.1	6.8	88.2*	0.1	0.2	-46.0
CCCCN1C(=O)C(CC(=O)NCC)SC1=Nc1ccccc1 (stereo not given)	·	-0.9	·	·	·	158.8*
C[C@H](CO)N1C[C@H](C)[C@@H](CN(C)Cc2ccc3c(c2)OCO3)Oc2c(NS(=O)(=O)c3cn(C)cn3)cccc2C1=O	-0.1	4.2	-10.6	-1.1	1.3	-35.7
